Legend:
PRMT5/MEP50 complex = PRMT5/MEP50 complex (Homo sapiens, UniProt O14744); assay: Inhibition of human full length FLAG-tagged PRMT5/human His6-tagged MEP50 expressed in baculovirus-infected Sf9 cells assessed as reduction in tritium incorporation into peptide substrate using human Histone H4 (1 to 15 residues) and [3H]SAM as substrate preincubated with enzyme and H4 for 30 mins followed by [3H]SAM addition and measured after 120 mins by radioactive flashplate assay
[1] = molecular target: Protein arginine N-methyltransferase 5 (Homo sapiens, UniProt O14744); assay: Inhibition of PRMT5 in human Z138 cells assessed as reduction in symmetrical dimethylation of arginine containing substrate using SmD3 as substrate incubated for 4 days by In-cell western assay; assay type: cell-based
Protein arginine N-methyltransferase 5, sequence (O14744 whole entry): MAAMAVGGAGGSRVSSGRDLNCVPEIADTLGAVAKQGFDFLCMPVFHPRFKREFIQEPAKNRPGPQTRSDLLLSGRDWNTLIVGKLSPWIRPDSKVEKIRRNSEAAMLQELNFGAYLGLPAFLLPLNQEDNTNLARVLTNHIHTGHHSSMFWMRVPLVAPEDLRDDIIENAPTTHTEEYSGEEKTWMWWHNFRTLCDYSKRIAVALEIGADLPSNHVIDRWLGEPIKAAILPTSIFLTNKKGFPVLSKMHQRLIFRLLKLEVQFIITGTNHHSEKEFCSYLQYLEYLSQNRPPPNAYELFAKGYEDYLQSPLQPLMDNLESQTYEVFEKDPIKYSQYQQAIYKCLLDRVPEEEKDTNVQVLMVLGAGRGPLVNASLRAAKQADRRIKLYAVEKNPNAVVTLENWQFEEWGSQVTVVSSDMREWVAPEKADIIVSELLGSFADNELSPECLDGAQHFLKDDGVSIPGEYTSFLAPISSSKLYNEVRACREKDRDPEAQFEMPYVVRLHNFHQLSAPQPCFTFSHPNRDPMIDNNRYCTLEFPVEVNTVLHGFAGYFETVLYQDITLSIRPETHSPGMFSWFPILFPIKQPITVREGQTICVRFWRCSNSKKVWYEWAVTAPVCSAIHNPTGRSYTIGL

Z-138 = assay: Antiproliferative activity against human Z138 cells incubated for 5 days by cell titer-glo assay; assay type: functional, cell-based; details: Z-138, 120 h
[2] = Protein binding in CD-1 mouse plasma; assay type: ADME, cell-free; details: read-out: PPB (converted)
[3] = Time during which unbound drug concentration exceeds IC90 for inhibition of PRMT5 in human Z138 cells in CD-1 mouse at 100 mg/kg, po; assay type: organism-based; details: in vivo
In short: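 Male CD-1 mice received single oral doses of 10 and 100 mg/kg, and plasma concentration was profiled over time. Unbound concentration was compared with the cellular methyl-mark IC90 after correction for plasma protein binding in mouse plasma. The value is the time this unbound level stayed at or above that IC90.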

PRMT5/MEP50 complex, sequence (O14744 whole entry, the tested form may be a part): as the sequence (O14744 whole entry) above
PRMT5/MEP50 complex, sequence (Q9BQA1 whole entry, further chain, the tested form may be a part): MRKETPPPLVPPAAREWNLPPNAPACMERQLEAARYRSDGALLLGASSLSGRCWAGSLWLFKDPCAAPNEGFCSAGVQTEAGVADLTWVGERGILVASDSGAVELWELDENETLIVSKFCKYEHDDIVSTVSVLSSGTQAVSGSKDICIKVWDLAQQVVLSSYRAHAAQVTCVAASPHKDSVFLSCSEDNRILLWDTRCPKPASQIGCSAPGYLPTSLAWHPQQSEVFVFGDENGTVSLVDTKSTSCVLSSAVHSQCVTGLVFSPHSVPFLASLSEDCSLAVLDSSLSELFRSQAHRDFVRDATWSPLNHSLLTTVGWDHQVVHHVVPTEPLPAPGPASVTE

| IC50 (PRMT5/MEP50 complex) [nM] | IC50 [1] [nM] | fraction unbound [2] | Time [3] [h] | SMILES | IC50 (Z-138) [nM] |
| --- | --- | --- | --- | --- | --- |
| 326 |  |  |  | OC(COc1cccc(CNC2CCCC2)c1)CN1CCc2ccccc2C1 (stereo not given) |  |
| 7450 |  |  |  | OC(COc1cccc(CNC2CCCC2)c1)CN1Cc2ccccc2C1 (stereo not given) |  |
| 33 | 180 |  |  | Cn1cnc2ccc(-c3ccnc(NCC(O)CN4CCc5ccccc5C4)c3)cc21 (stereo not given) | 2100 |
| 95 | 406 |  |  | O=C(NC[C@@H](O)CN1CCc2ccccc2C1)c1cccc(-c2ccccn2)c1 | 18700 |
| 18 | 13 |  |  | O=C(NC[C@H](O)CN1CCc2ccccc2C1)c1cccc(NC2CCOCC2)c1 | 384 |
| 13 | 32 |  |  | O=C(NC[C@H](O)CN1CCc2ccccc2C1)c1cccc(-c2ccccn2)c1 | 890 |
| 73 | 435 |  |  | Cn1cnc2ccc(-c3cccc(OCC(O)CN4CCc5ccccc5C4)c3)cc21 (stereo not given) | 4260 |
| > 50000 |  |  |  | COc1cc2c(cc1OC)CN(CC(O)COc1cccc(CNC3CCCC3)c1)CC2 (stereo not given) |  |
|  |  | 0.7 | 12 | O=C(NC[C@H](O)CN1CCc2ccccc2C1)c1cc(NC2COC2)ncn1 |  |
|  |  |  |  | O=C(NC[C@H](O)CN1CCc2ccccc2C1)c1ccnc(NC2CCC2)c1 | 62 |
| 26800 |  |  |  | CN(Cc1ccccc1)CC(O)COc1cccc(CNC2CCCC2)c1 (stereo not given) |  |
| > 50000 |  |  |  | OC(COc1cccc(CNC2CCCC2)c1)CN1CCc2ccncc2C1 (stereo not given) |  |
| 13 | 37 |  |  | O=C(NCC(O)CN1CCc2ccccc2C1)c1cccc(-c2ccccn2)c1 (racemic) | 1680 |

| SMILES | IC50 (PRMT5/MEP50 complex) [nM] | IC50 [1] [nM] | fraction unbound [2] | Time [3] [h] | IC50 (Z-138) [nM] |
| --- | --- | --- | --- | --- | --- |
| O=C(COc1cccc2cccnc12)NC[C@@H](O)CN1CCc2ccccc2C1 | 11 | 16 |  |  | 451 |
| O=C(COc1cccc2cccnc12)NC[C@H](O)CN1CCc2ccccc2C1 | 144 | 327 |  |  | 12600 |
| O=C(COc1cccc2cccnc12)NCC(O)CN1CCc2ccccc2C1 (racemic) | 23 | 36 |  |  | 428 |

Source: ChEMBL document CHEMBL4680074, “Structure and Property Guided Design in the Identification of PRMT5 Tool Compound EPZ015666” (ACS Med Chem Lett, 2016)
